# TRPC4 agonist = activators of mouse TRPC4 channel, primary screen, Fluo4 calcium, HEK293 TRPC4beta/mu-opioid cells; Short transient receptor potential channel 4 (Mus musculus), Q9QUQ5; Fluo4 calcium fluorescence; hits give high values; B-score at 10 µM; actives 0.49% (n = 310,000); AID 2237, 2010;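 active = B-score above 5 SD of library B-scores, and initial fluorescence ratio not above library mean plus 5 SD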;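 note: positive B-score marks a calcium rise read as TRPC4 activation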
#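 Incubation: 45 min room-temperature Fluo4 loading, 110 s read / System: HEK293 cells stably co-expressing mouse TRPC4beta and mu-opioid receptor / Signal: Fluo4 fluorescence, kinetic / Control set: buffer (low) and maximal DAMGO (high) / Measure: integrated baseline-normalised fluorescence ratio, converted to per-well B score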
# TRPC6 inh = mouse TRPC6 channel inhibitors, primary screen, cell-based, HEK293, membrane potential dye | actives 1.1% (n = 310,000) | ACh-evoked depolarization; hits give low values | Short transient receptor potential channel 6 (Mus musculus), Q61143 | B-score at 10 µM;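 active = B-score under library mean minus 3 SD, initial fluorescence not abnormally high, positive integrated signal ratio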;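 note: B-score derived from integrated fluorescence ratio over the kinetic read; more negative B-score means stronger inhibition of depolarization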
# TRPC4 PAM = positive allosteric modulators of TRPC4, primary screen, cell-based, mouse TRPC4beta, HEK293 mu-opioid, Fluo-4 calcium | DAMGO EC20, Fluo-4 Ca2+ flux; hits give high values | AID 2227, 2009 | actives 0.42% (n = 310,000) | B-score at 10 µM;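 active = B-score of calcium response area above 5 SD of library B-scores, with initial fluorescence ratio within 5 SD of library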;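 note: B-score of integrated fluorescence ratio over time as area under calcium response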
# TRPC6 activator = mouse TRPC6 channel activators, primary screen, cell-based, HEK293, membrane potential dye; Short transient receptor potential channel 6 (Mus musculus), Q61143; HEK293-TRPC6 membrane potential dye fluorescence; hits give high values; B-score at 10 µM; actives 0.13% (n = 310,000); AID 2550, 2010;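 active = B-score of the integrated fluorescence ratio above library mean plus 3 SD, and starting fluorescence ratio within library mean plus 5 SD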;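 note: higher score means more depolarization so channel activation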
# TRPC4 inh = inhibitors of mouse TRPC4 channel, primary screen, Fluo4 calcium, HEK293 TRPC4beta/mu-opioid cells | Short transient receptor potential channel 4 (Mus musculus), Q9QUQ5 | DAMGO-evoked Fluo4 calcium flux; hits give low values | B-score at 10 µM | actives 0.39% (n = 300,000);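 active = B-score over 3 SD under the library average, no early fluorescence shift, positive overall ratio signal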
#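 Assay system – HEK293 line stably carrying TRPC4beta and mu-opioid receptor · Doses – single dose · Detection – Fluo4 calcium-dye fluorescence, kinetic read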
# TRPC4 spec 2 = second selectivity test of TRPC6 inhibitors: effect on mouse TRPC4; shares compounds with TRPC6 inh; HEK293 TRPC4/MOR, membrane potential dye fluorescence; channel activated by saturating DAMGO dose; inhibition, % at 10 µM; actives 42% (n = 920); AID 2776;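 active = compounds whose fluorescence signal differed from control wells by over 3 SD, either direction, in both duplicate plates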
# TRPC4 spec = mouse TRPC4 modulation by TRPC6 hits, confirmation, selectivity assay for TRPC6 inhibitor project, cell-based, HEK293 TRPC4/mu-opioid, membrane potential dye; activity change, negative = inhibition, % at 10 µM; shares compounds with TRPC6 inh; actives 61% (n = 920); membrane potential fluorescence; AID 2777, 2010;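 active = rise or fall in signal beyond 3 SD of buffer-only wells in both replicate plates, either sign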;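 note: integrated kinetic ratio of fluorescence range over baseline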
# HEK293 MPD ctr 2-1 = nonspecific membrane potential effects, parental HEK293, confirmation, counter-screen for TRPC6 inhibitor project, cell-based, second counter screen | shares compounds with TRPC6 inh | parental HEK293 membrane potential dye fluorescence; maximal acetylcholine challenge after compound addition | signal change vs control, % at 10 µM | actives 31% (n = 920) | AID 2779, 2010;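 active = membrane potential signal moving either way by over 3 SD of the maximum-effect control, in both duplicate plates, meaning non-specific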
# HEK293 MPD ctr-1 = membrane potential modulation in parental HEK293, confirmation, counter-screen for TRPC6 inhibitor project, cell-based; parental HEK293 membrane potential dye fluorescence; shares compounds with TRPC6 inh; actives 60% (n = 920); AID 2780, 2010; membrane potential signal change, % at 10 µM;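 active = membrane potential signal shifting up or down by more than 3 SD of buffer-only wells, on both duplicate plates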
# HEK293 MPD ctr-2 = parental HEK293 membrane potential modulation, confirmation, counter-screen for TRPC6 modulator project, cell-based; shares compounds with TRPC6 inh; membrane potential dye fluorescence; membrane potential signal change, % at 10 µM; actives 51% (n = 2,400); AID 488924, 2010;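 active = membrane potential signal moves up or down beyond 5 SD from buffer-only wells, on both duplicate plates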
# HEK293 MPD ctr 2-2 = parental HEK293 nonspecific activity of TRPC6 modulators, second screen; shares compounds with TRPC6 inh; membrane potential dye fluorescence; after compound, maximal acetylcholine stimulation; inhibition, % at 10 µM; actives 14% (n = 2,400); AID 488926;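 active = membrane potential signal drops by more than 5 SD from the mean control signal, in both duplicate plates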;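 note: plate controls were acetylcholine ECmax control wells for no effect and buffer only wells for full effect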
# TRPC4 ctr mod = TRPC4 modulation by TRPC6 hit compounds, confirmation, selectivity assay for TRPC6 modulator project, cell-based, HEK293 TRPC4/mu-opioid, membrane potential dye, mouse. shares compounds with TRPC6 inh. membrane potential fluorescence. percent change from control (negative = decrease, positive = increase), % at 10 µM. actives 69% (n = 2,400);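 active = membrane potential signal moved up or down beyond 5 SD of buffer control wells, in both duplicate plates, actives on both sides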;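 note: plate controls were assay buffer wells for no effect and DAMGO maximal-effect wells for full effect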
# TRPC4/MOR inh 2 = second selectivity test of TRPC6 modulators against mouse TRPC4; shares compounds with TRPC6 inh; HEK293 TRPC4/mu-opioid, membrane potential dye fluorescence; stimulated with maximal-effect DAMGO; inhibition, % at 10 µM; actives 55% (n = 2,400); AID 488928;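 active = drop in membrane potential signal beyond 5 SD of the control wells in both duplicate plates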;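 note: TRPC4 counter screen for TRPC6 hits run under conditions tuned for TRPC6 not TRPC4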
# TRPC6 inh conf = mouse TRPC6 channel inhibitors, confirmation, HEK293 cells, membrane potential dye, duplicate; shares compounds with TRPC6 inh; ACh-evoked depolarization; inhibition, % at 10 µM; actives 43% (n = 3,300); AID 488960, 2010;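 active = fluorescence ratio falls more than 5 SD below the full-stimulation control mean, in both duplicate runs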;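 note: integrated fluorescence ratio of peak minus minimum over baseline after agonist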
# TRPC6 act conf = mouse TRPC6 channel activators, confirmation, HEK293 cells, membrane potential dye, duplicate | actives 11% (n = 2,800) | AID 488961, 2010 | activation, % at 10 µM | shares compounds with TRPC6 inh | HEK293-TRPC6 membrane potential dye fluorescence, FDSS;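 active = ratio signal rise beyond 5 SD above unstimulated control wells' mean, seen in both duplicate runs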;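 note: plate controls were buffer EC0 wells for no effect and acetylcholine ECmax response for full effect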
# Numbers without * were called inactive; i = inactive; . = no result shown. Shown are actives, neighbours in structure and some others; about 2.3% of the full set was active somewhere.
SMILES,TRPC4 agonist,TRPC6 inh,TRPC4 PAM,TRPC6 activator,TRPC4 inh,HEK293 MPD ctr-2,HEK293 MPD ctr 2-2,TRPC4 ctr mod,TRPC4/MOR inh 2,TRPC6 inh conf,TRPC6 act conf,others
Cc1cc(C)nc(NC(N)=NCCc2c[nH]c3ccccc23)n1,i,-5*,i,i,i,-222%*,i,-42%*,46%*,54%*,i,
Cc1ccc(-n2ncc3c2CC(C)(C)CC3NC(=O)C2CCOCC2)cc1 (stereo not given),i,i,i,i,i,.,.,.,.,.,.,
CC(C)N1CC2=C(OC(N)=C(C#N)C2c2cccnc2)/C(=C/c2cccnc2)C1 (stereo not given),i,-5*,i,i,i,91%*,i,i,i,i,i,
CC(=O)CC(=O)NC(=NC1CCCCC1)Nc1nc(C)cc(C)n1,i,i,i,i,i,.,.,.,.,.,.,
Nc1[nH]nc2nc(NCc3ccccc3)c3c(c12)CCN(Cc1ccccc1)C3,i,-5.4*,i,i,i,i,i,-16%*,49%*,42%*,i,
COCCCn1cc(C(=O)c2ccccc2OCC(=O)Nc2cccc(F)c2)cc(C#N)c1=O,i,i,i,i,i,.,.,.,.,.,.,
CN(CC(=O)Nc1cccc(F)c1)C(=O)c1ccc(N2CCOCC2)c([N+](=O)[O-])c1,i,-7*,i,i,i,i,i,92%*,76%*,i,i,
Oc1ccc(Nc2nc(NCC3CCCO3)c3ccccc3n2)cc1 (stereo not given),i,-6.5*,i,i,i,i,i,-12%*,56%*,38%*,i,

# From PubChem
